Experimental data published in publication PMC3822625 (Journal of Cellular and Molecular Medicine, 2010).

Tests used:
P-gp = P-gp (Homo sapiens, UniProt P08183); assay: Calcein-AM assay by flow cytometry in CEM/ADR5000 cells; conditions: CCRF-CEM and CEM/ADR5000 cells, result in words
[1] = tested on: Tg(fli1:EGFP) zebrafish embryos; assay: Zebrafish embryo in vivo angiogenesis assay
[2] = molecular target: P-gp expressed in porcine capillaries (Sus scrofa, UniProt K7GMM7); assay: NBD-CSA transport in porcine brain capillaries; assay type: cell-based; conditions: confocal microscopy, result in words
Procedure, shortened: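 Porcine brain capillaries incubated with test compound and the fluorescent P-gp substrate NBD-CSA. Transport into the capillary lumen imaged by confocal microscopy (transmitted light, fluorescence, overlay) and quantified by fluorospectrometry. Negative-control capillaries stained with NBD-CSA only, same time course.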

Sequence of P-gp (P08183 whole entry): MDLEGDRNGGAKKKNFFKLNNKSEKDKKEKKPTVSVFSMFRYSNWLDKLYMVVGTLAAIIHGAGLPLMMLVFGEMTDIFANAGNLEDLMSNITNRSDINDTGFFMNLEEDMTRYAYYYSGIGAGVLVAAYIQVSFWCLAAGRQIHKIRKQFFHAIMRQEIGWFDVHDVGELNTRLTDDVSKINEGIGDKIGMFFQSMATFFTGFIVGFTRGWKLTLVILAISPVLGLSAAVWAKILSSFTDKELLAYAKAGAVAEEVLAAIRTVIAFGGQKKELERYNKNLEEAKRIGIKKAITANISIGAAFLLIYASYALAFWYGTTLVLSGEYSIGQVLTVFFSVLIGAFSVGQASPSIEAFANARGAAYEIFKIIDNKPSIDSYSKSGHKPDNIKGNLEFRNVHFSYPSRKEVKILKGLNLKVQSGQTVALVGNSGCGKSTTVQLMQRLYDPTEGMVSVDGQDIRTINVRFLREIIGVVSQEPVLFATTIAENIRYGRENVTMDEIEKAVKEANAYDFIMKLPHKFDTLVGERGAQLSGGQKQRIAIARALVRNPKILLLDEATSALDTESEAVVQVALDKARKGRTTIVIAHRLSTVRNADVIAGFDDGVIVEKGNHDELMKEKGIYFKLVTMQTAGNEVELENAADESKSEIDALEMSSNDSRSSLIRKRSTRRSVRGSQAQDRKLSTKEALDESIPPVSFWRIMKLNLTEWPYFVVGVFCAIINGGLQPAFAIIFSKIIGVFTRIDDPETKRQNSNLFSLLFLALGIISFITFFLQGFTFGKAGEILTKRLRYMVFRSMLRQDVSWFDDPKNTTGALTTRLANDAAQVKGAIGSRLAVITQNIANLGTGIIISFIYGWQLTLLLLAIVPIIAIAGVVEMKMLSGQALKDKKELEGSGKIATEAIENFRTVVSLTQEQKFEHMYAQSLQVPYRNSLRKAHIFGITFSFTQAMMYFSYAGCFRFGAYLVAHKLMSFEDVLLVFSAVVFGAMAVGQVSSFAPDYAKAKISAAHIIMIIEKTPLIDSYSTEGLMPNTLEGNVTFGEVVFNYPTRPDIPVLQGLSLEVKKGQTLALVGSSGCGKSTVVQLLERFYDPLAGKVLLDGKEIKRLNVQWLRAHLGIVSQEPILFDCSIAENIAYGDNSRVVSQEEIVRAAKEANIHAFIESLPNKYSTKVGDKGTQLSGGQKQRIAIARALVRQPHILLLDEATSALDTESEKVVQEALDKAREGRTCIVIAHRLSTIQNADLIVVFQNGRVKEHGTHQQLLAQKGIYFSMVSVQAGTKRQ
Sequence of P-gp expressed in porcine capillaries (K7GMM7 1-1248): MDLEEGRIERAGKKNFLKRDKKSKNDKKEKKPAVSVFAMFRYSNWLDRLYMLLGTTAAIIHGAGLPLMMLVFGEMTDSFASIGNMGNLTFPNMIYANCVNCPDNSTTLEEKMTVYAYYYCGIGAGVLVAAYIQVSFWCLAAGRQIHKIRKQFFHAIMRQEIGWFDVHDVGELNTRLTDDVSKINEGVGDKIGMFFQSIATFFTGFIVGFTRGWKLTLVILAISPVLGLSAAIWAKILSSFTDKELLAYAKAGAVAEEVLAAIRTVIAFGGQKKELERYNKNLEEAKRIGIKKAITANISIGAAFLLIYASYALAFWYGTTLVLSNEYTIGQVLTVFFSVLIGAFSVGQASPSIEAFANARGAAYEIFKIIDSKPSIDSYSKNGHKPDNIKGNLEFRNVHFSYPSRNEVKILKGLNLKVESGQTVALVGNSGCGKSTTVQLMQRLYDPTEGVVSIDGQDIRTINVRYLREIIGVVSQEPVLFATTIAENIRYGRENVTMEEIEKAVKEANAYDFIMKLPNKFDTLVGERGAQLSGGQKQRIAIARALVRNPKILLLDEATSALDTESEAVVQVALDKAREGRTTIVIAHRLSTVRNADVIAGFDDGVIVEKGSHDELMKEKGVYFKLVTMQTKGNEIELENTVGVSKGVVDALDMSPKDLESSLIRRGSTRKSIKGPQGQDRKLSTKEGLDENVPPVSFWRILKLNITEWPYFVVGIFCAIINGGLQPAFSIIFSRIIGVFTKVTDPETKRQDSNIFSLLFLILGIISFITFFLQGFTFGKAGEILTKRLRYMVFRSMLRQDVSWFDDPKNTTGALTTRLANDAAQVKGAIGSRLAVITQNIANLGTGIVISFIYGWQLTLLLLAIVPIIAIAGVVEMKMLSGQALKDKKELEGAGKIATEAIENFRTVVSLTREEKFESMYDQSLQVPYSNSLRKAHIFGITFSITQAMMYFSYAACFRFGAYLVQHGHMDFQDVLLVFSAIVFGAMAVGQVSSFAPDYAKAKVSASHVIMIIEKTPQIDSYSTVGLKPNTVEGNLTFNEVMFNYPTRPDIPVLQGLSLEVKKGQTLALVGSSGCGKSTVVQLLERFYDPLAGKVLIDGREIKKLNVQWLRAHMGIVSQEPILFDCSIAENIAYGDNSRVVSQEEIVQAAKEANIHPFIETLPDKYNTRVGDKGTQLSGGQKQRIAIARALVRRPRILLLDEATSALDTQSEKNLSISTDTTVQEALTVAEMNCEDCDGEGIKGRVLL

SMILES: C[C@H]1[C@H](OC(=O)CCC(=O)O)O[C@@H]2O[C@@]3(C)CC[C@H]4[C@H](C)CC[C@@H]1[C@@]24OO3 [Artesunate, artesunate]
- P-gp inhibition (calcein accumulation) (P-gp): do not act as P-gp inhibitors
- Dead = number of dead embryos up to 48 hpf ([1]; 25 μg/ml, N=20 embryos): 1
- Dead = number of dead embryos up to 48 hpf ([1]; 50 μg/ml, N=20 embryos): 1
- Dead = number of dead embryos up to 48 hpf ([1]; 100 μg/ml, N=20 embryos): 1
- Dead = number of dead embryos up to 48 hpf ([1]; 200 μg/ml, N=10 embryos): 1
- Anti-angiogenic effect ([1]; overall assessment over the dose range, result in words): dose-dependent anti-angiogenic effects

SMILES: C[C@@H]1CC[C@H]2[C@@H](C)C(=O)O[C@@H]3O[C@@]4(C)CC[C@@H]1[C@]32OO4 [Compound 1, artemisinin]
- P-gp inhibition (calcein accumulation) (P-gp): do not act as P-gp inhibitors

SMILES: CC1=CO[C@@H]2O[C@@]3(C)CC[C@H]4[C@H](C)CC[C@@H]1[C@@]24OO3 [Compound 4, anhydrodihydroartemisinin]
- Dead = number of dead embryos up to 48 hpf ([1]; 50 μg/ml, N=10 embryos): 2
- Dead = number of dead embryos up to 48 hpf ([1]; 75 μg/ml, N=10 embryos): 5

SMILES: C/C=C/C[C@@H](C)C(=O)[C@H]1C(=O)N[C@@H](C(C)C)C(=O)N(C)CC(=O)N(C)[C@@H](CC(C)C)C(=O)N[C@@H](C(C)C)C(=O)N(C)[C@@H](CC(C)C)C(=O)N[C@@H](C)C(=O)N[C@H](C)C(=O)N(C)[C@@H](CC(C)C)C(=O)N(C)[C@@H](CC(C)C)C(=O)N(C)[C@@H](C(C)C)C(=O)N1C [PSC-833]
- Inhibition of luminal P-gp (NBD-CSA transport) [2]: inhibited

SMILES: Cc1cc(C)c(/C=C2\C(=O)Nc3ccccc32)[nH]1 [SU5416]
- Formation of ISVs at 28 hpf ([1]; 10 μg/ml, 28 hpf, result in words): completely blocked formation of ISVs
- ISV sprouting at 48 hpf ([1]; 10 μg/ml, 48 hpf, compared to control embryos, result in words): sprouted only minimally
- Heart rate ([1]; 10 μg/ml, result in words): not affected
- Oedema ([1]; 10 μg/ml, result in words): rarely observed
